The values that follow come from ChEMBL document CHEMBL1151809, “Prenylated and benzylated flavonoids from the fruits of Cudrania tricuspidata” (J Nat Prod, 2009).

Bounds are passed on as bounds.

In data set [1] the test system is RAW264.7. The experiment in a line: Inhibition of LPS-induced nitric oxide production in mouse RAW264.7 cells by Griess assay. It counts as functional, cell-based. The method in brief:
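LPS-stimulated RAW 264.7 cells; NO output measured as nitrite in culture supernatant by Griess reagent. IC50 derived, reported as mean ± SD from three separate experiments. Aminoguanidine run as positive control.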
For orientation: Nitrite, measured by Griess reagent, commonly stands in for NO production.

In data set [2] the test system is RAW264.7. Briefly: Cytotoxicity against mouse RAW264.7 cells by CCK-8 assay. The class given is cell-based. The method in brief:
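Viability read by CCK-8 on the cells remaining after the Griess nitrite assay of the LPS-stimulated RAW 264.7 cultures.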

A word on the IC50: it is the concentration that gives 50% inhibition. The low end stands for greater potency in that assay, the high end for weaker potency in that assay. For `N=C(N)NN` [PIMAGEDINE], 28 µM corresponded to half-maximal inhibition with RAW264.7 [1] (IC50). In turn, `C=C(C)C(O)Cc1c(O)c(CC=C(C)C)c2occ(-c3ccc(O)cc3)c(=O)c2c1O` (stereo not given) [ISOERYSENEGALENSEIN E] registered an IC50 with RAW264.7 [1] of 12.7 µM. In addition, in the data set with RAW264.7 [2], the Activity entry is given as “Non-toxic”.

`O=c1c(-c2ccc(O)c(O)c2)coc2cc(O)cc(O)c12` [OROBOL]: half-maximal inhibition in the data set on RAW264.7 [1] (IC50) required 18.7 µM. The Activity result in the data set with RAW264.7 [2] is reported as “Non-toxic”. For `CC(C)=CCc1c2c(c3occ(-c4ccc(O)cc4)c(=O)c3c1O)CC(C(C)(C)O)O2` (stereo not given) [SENEGALENSIN], in that order: 13.1 µM and “Non-toxic”. `CO[C@@H]1c2c(c(CC=C(C)C)c(O)c3c(=O)c(-c4ccc(O)cc4)coc23)O[C@H]1C(C)(C)O` showed an IC50 with RAW264.7 [1] of 11.8 µM. In addition, the Activity entry with RAW264.7 [2] is on record as “Non-toxic”. In turn, `C=C(C)C(O)Cc1c(O)c(CC=C(C)C)c(O)c2c(=O)c(-c3ccc(O)cc3)coc12` (stereo not given) [ERYSENEGALENSEIN E] displayed an IC50 in the data set on RAW264.7 [1] of 18.4 µM. Further, the Activity result in the data set on RAW264.7 [2] is on record as “Non-toxic”.

As for `C=C(C)C(O)Cc1c(O)cc2occ(-c3ccc(OC)cc3)c(=O)c2c1O` (stereo not given), the IC50 with RAW264.7 [1] was greater than 50 µM. Moreover, the Activity result in the data set with RAW264.7 [2] is on record as “Non-toxic”. `O=C1c2c(O)c(Cc3ccc(O)cc3)c(O)c(Cc3ccc(O)cc3)c2O[C@H](c2ccc(O)cc2)[C@H]1O` [GERICUDRANIN D] came in with an IC50 in the data set on RAW264.7 [1] greater than 50 µM. For the same compound, in the data set with RAW264.7 [2], the Activity result is listed as “Non-toxic”. For `O=C1c2c(cc(O)c(Cc3ccc(O)cc3)c2O)O[C@H](c2ccc(O)cc2)[C@H]1O` [GERICUDRANIN E] the same measures were 41.8 µM and “Non-toxic”. In the data set on RAW264.7 [1], `CC(C)=CCc1c2oc(C(C)(C)O)cc2c(O)c2c(=O)c(-c3ccc(O)cc3)coc12` yielded an IC50 of 12.1 µM. Besides, in the data set with RAW264.7 [2], the Activity entry is on record as “Non-toxic”.

For the compound `O=C1c2c(O)cc(O)c(Cc3ccc(O)cc3)c2O[C@H](c2ccc(O)cc2)[C@H]1O`, in the data set on RAW264.7 [1], the IC50 was greater than 50 µM. Moreover, the Activity entry with RAW264.7 [2] is given as “Non-toxic”. `COc1ccc(-c2coc3cc4c(c(O)c3c2=O)C=CC(C)(C)O4)cc1O` yielded an IC50 in the data set on RAW264.7 [1] greater than 50 µM. The Activity result in the data set on RAW264.7 [2] is listed as “Non-toxic”. As to `CC(C)=CCc1c(O)c(CC=C(C)C)c2occ(-c3ccc(O)cc3)c(=O)c2c1O`, the IC50 in the data set with RAW264.7 [1] amounted to 19.2 µM. For the same compound, the Activity result in the data set on RAW264.7 [2] is “Non-toxic”.
